Data as given in ChEMBL document CHEMBL1268902, “9-Dihydroerythromycin ethers as motilin agonists--developing structure-activity relationships for potency and safety” (Bioorg Med Chem, 2010).
≈ marks a conversion by molar mass, not a printed value.

Columns and labels:
[1] = target: T1, hERG (KCNH2) (Homo sapiens, UniProt Q12809); test: Inhibition of human ERG at 300 uM
[2] = target: T1, hERG (KCNH2); test: Inhibition of human ERG at 30 uM
[3] = Induction of contraction in rabbit smooth muscle; assay type: functional, tissue-based, Oryctolagus cuniculus, Muscle tissue
Outline: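 Rabbit smooth muscle contractility assay; EC50 taken as the concentration giving 50% of maximal possible contraction.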

[4] = system: Streptococcus pneumoniae; test: Antibacterial activity against erythromycin-sensitive Streptococcus pneumoniae ATCC 6301; assay type: functional
Outline: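 MIC determined by growth inhibition; routine screening used the highly erythromycin-sensitive strain S. pneumoniae ATCC6301.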

[5] = Induction of contraction in rabbit smooth muscle at EC90 concentration after three cycles of administration and washout measured after 4th dose; assay type: functional, Oryctolagus cuniculus, Muscle tissue
Outline: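 Rabbit smooth muscle contractility; drug applied at EC90 concentration through three cycles of administration and washout, tachyphylaxis reported as % contractility response then obtained.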

T1 sequence (Q12809 whole entry): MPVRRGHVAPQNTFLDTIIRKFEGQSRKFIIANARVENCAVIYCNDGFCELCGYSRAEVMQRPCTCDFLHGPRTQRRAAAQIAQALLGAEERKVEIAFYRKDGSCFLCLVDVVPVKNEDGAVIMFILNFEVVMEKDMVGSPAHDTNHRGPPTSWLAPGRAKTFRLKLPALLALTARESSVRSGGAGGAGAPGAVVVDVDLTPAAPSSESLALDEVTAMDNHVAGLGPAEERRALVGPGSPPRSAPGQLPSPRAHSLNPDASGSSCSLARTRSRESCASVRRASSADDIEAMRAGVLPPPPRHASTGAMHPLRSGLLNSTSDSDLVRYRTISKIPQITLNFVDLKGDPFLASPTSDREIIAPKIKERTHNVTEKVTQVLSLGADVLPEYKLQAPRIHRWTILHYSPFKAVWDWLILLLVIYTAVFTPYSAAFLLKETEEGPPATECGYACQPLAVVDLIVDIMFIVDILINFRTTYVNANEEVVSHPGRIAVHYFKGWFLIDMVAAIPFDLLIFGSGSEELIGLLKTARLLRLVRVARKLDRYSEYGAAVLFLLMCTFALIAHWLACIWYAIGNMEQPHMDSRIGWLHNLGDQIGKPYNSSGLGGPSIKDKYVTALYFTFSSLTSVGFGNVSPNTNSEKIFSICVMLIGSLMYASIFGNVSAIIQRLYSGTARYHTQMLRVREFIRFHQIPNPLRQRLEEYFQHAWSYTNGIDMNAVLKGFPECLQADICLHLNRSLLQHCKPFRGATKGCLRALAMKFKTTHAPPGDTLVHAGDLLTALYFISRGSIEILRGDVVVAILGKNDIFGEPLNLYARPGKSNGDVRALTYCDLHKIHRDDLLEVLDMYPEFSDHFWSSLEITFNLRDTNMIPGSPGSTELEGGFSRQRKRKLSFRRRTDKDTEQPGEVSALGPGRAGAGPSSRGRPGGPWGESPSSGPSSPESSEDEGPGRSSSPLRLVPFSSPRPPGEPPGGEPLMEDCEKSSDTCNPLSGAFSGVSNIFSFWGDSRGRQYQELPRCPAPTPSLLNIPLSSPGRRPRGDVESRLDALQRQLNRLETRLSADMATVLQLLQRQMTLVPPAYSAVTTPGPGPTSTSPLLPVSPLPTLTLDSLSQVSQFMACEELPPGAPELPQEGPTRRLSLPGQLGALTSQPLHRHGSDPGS

SMILES: CC[C@H]1OC(=O)[C@H](C)[C@@H](O[C@H]2C[C@@](C)(OC)[C@@H](O)[C@H](C)O2)[C@H](C)[C@@H](O[C@@H]2O[C@H](C)C[C@H](N(C)C(C)C)[C@H]2O)[C@](C)(O)C[C@@H](C)[C@H](OCCN)[C@H](C)[C@@H](O)[C@]1(C)O
- inhibition at 300 µM [1]: 76%
- inhibition at 30 µM [2]: 25%
- EC50 [3]: 2300 nM
- MIC [4]: 128 µg/mL (≈ 159 µM)

SMILES: CC[C@H]1OC(=O)[C@H](C)[C@@H](O[C@H]2C[C@@](C)(OC)C[C@H](C)O2)[C@H](C)[C@@H](O[C@@H]2O[C@H](C)C[C@H](N(C)C(C)C)[C@H]2O)[C@]2(C)CC(C)=C(O2)[C@H](C)C(=O)[C@]1(C)OC
- inhibition at 300 µM [1]: 100%
- Activity [5]: 9%
- inhibition at 30 µM [2]: 84%
- EC50 [3]: 11 nM

SMILES: CC[C@H]1OC(=O)[C@H](C)[C@@H](O[C@H]2C[C@@](C)(OC)[C@@H](O)[C@H](C)O2)[C@H](C)[C@@H](O[C@@H]2O[C@H](C)C[C@H](N(C)C(C)C)[C@H]2O)[C@](C)(O)C[C@@H](C)[C@H](OCCNC=O)[C@H](C)[C@@H](O)[C@]1(C)O
- inhibition at 300 µM [1]: 47%
- Activity [5]: 100%
- inhibition at 30 µM [2]: 8%
- EC50 [3]: 31 nM
- MIC [4]: > 128 µg/mL

SMILES: CC[C@H]1OC(=O)[C@H](C)[C@@H](O[C@H]2C[C@@](C)(OC)[C@@H](O)[C@H](C)O2)[C@H](C)[C@@H](O[C@@H]2O[C@H](C)C[C@H](N(C)C(C)C)[C@H]2O)[C@](C)(O)C[C@@H](C)[C@H](OCCNC(C)=O)[C@H](C)[C@@H](O)[C@]1(C)O
- inhibition at 300 µM [1]: 73%
- Activity [5]: 94%
- inhibition at 30 µM [2]: 47%
- EC50 [3]: 48 nM
- MIC [4]: > 128 µg/mL

SMILES: CC[C@H]1OC(=O)[C@H](C)[C@@H](O[C@H]2C[C@@](C)(OC)[C@@H](O)[C@H](C)O2)[C@H](C)[C@@H](O[C@@H]2O[C@H](C)C[C@H](N(C)C(C)C)[C@H]2O)[C@](C)(O)C[C@@H](C)[C@H](OCCNC(=O)c2ccc3[nH]cnc3c2)[C@H](C)[C@@H](O)[C@]1(C)O
- inhibition at 300 µM [1]: 100%
- Activity [5]: 94%
- inhibition at 30 µM [2]: 71%
- EC50 [3]: 37 nM
- MIC [4]: 128 µg/mL (≈ 135 µM)

SMILES: CC[C@H]1OC(=O)[C@H](C)[C@@H](O[C@H]2C[C@@](C)(OC)[C@@H](O)[C@H](C)O2)[C@H](C)[C@@H](O[C@@H]2O[C@H](C)C[C@H](N(C)C(C)C)[C@H]2O)[C@](C)(O)C[C@@H](C)[C@H](OCCNC(=O)OC)[C@H](C)[C@@H](O)[C@]1(C)O
- inhibition at 300 µM [1]: 95%
- inhibition at 30 µM [2]: 40%
- EC50 [3]: 130 nM
- MIC [4]: 128 µg/mL (≈ 148 µM)

SMILES: CCOC(=O)NCCO[C@@H]1[C@H](C)[C@@H](O)[C@](C)(O)[C@@H](CC)OC(=O)[C@H](C)[C@@H](O[C@H]2C[C@@](C)(OC)[C@@H](O)[C@H](C)O2)[C@H](C)[C@@H](O[C@@H]2O[C@H](C)C[C@H](N(C)C(C)C)[C@H]2O)[C@](C)(O)C[C@H]1C
- inhibition at 300 µM [1]: 100%
- inhibition at 30 µM [2]: 67%
- EC50 [3]: 100 nM
- MIC [4]: 64 µg/mL (≈ 72.8 µM)

SMILES: CCNC(=O)NCCO[C@@H]1[C@H](C)[C@@H](O)[C@](C)(O)[C@@H](CC)OC(=O)[C@H](C)[C@@H](O[C@H]2C[C@@](C)(OC)[C@@H](O)[C@H](C)O2)[C@H](C)[C@@H](O[C@@H]2O[C@H](C)C[C@H](N(C)C(C)C)[C@H]2O)[C@](C)(O)C[C@H]1C
- inhibition at 300 µM [1]: 57%
- Activity [5]: 88%
- inhibition at 30 µM [2]: 20%
- EC50 [3]: 100 nM
- MIC [4]: > 128 µg/mL

SMILES: CCNC(=S)NCCO[C@@H]1[C@H](C)[C@@H](O)[C@](C)(O)[C@@H](CC)OC(=O)[C@H](C)[C@@H](O[C@H]2C[C@@](C)(OC)[C@@H](O)[C@H](C)O2)[C@H](C)[C@@H](O[C@@H]2O[C@H](C)C[C@H](N(C)C(C)C)[C@H]2O)[C@](C)(O)C[C@H]1C
- inhibition at 300 µM [1]: 88%
- inhibition at 30 µM [2]: 36%
- EC50 [3]: 220 nM
- MIC [4]: > 120 µg/mL

SMILES: CCCNC(=S)NCCO[C@@H]1[C@H](C)[C@@H](O)[C@](C)(O)[C@@H](CC)OC(=O)[C@H](C)[C@@H](O[C@H]2C[C@@](C)(OC)[C@@H](O)[C@H](C)O2)[C@H](C)[C@@H](O[C@@H]2O[C@H](C)C[C@H](N(C)C(C)C)[C@H]2O)[C@](C)(O)C[C@H]1C
- inhibition at 300 µM [1]: 100%
- inhibition at 30 µM [2]: 53%
- EC50 [3]: 210 nM
- MIC [4]: 128 µg/mL (≈ 141 µM)

SMILES: CC[C@H]1OC(=O)[C@H](C)[C@@H](O[C@H]2C[C@@](C)(OC)[C@@H](O)[C@H](C)O2)[C@H](C)[C@@H](O[C@@H]2O[C@H](C)C[C@H](N(C)C(C)C)[C@H]2O)[C@](C)(O)C[C@@H](C)[C@H](OCCNS(C)(=O)=O)[C@H](C)[C@@H](O)[C@]1(C)O
- inhibition at 300 µM [1]: 79%
- Activity [5]: 94%
- inhibition at 30 µM [2]: 12%
- EC50 [3]: 240 nM
- MIC [4]: > 128 µg/mL

SMILES: CC[C@H]1OC(=O)[C@H](C)[C@@H](O[C@H]2C[C@@](C)(OC)[C@@H](O)[C@H](C)O2)[C@H](C)[C@@H](O[C@@H]2O[C@H](C)C[C@H](N(C)C(C)C)[C@H]2O)[C@](C)(O)C[C@@H](C)[C@H](OCCNC(C)C)[C@H](C)[C@@H](O)[C@]1(C)O
- inhibition at 300 µM [1]: 93%
- inhibition at 30 µM [2]: 40%
- EC50 [3]: 2000 nM
- MIC [4]: 64 µg/mL (≈ 75.4 µM)

SMILES: CC[C@H]1OC(=O)[C@H](C)[C@@H](O[C@H]2C[C@@](C)(OC)[C@@H](O)[C@H](C)O2)[C@H](C)[C@@H](O[C@@H]2O[C@H](C)C[C@H](N(C)C(C)C)[C@H]2O)[C@](C)(O)C[C@@H](C)[C@H](OCCNC(=N)N)[C@H](C)[C@@H](O)[C@]1(C)O
- EC50 [3]: 3600 nM

SMILES: CC[C@H]1OC(=O)[C@H](C)[C@@H](O[C@H]2C[C@@](C)(OC)[C@@H](O)[C@H](C)O2)[C@H](C)[C@@H](O[C@@H]2O[C@H](C)C[C@H](N(C)C(C)C)[C@H]2O)[C@](C)(O)C[C@@H](C)[C@H](OCc2csc(C)n2)[C@H](C)[C@@H](O)[C@]1(C)O
- inhibition at 300 µM [1]: 100%
- inhibition at 30 µM [2]: 63%
- EC50 [3]: 480 nM
- MIC [4]: 128 µg/mL (≈ 146 µM)

SMILES: CC[C@H]1OC(=O)[C@H](C)[C@@H](O[C@H]2C[C@@](C)(OC)[C@@H](O)[C@H](C)O2)[C@H](C)[C@@H](O[C@@H]2O[C@H](C)C[C@H](N(C)C(C)C)[C@H]2O)[C@](C)(O)C[C@@H](C)[C@H](OCc2nccs2)[C@H](C)[C@@H](O)[C@]1(C)O
- inhibition at 300 µM [1]: 100%
- inhibition at 30 µM [2]: 61%
- EC50 [3]: 290 nM
- MIC [4]: 128 µg/mL (≈ 149 µM)

SMILES: CC[C@H]1OC(=O)[C@H](C)[C@@H](O[C@H]2C[C@@](C)(OC)[C@@H](O)[C@H](C)O2)[C@H](C)[C@@H](O[C@@H]2O[C@H](C)C[C@H](N(C)C(C)C)[C@H]2O)[C@](C)(O)C[C@@H](C)[C@H](OCc2cc(C)on2)[C@H](C)[C@@H](O)[C@]1(C)O
- inhibition at 300 µM [1]: 90%
- Activity [5]: 78%
- inhibition at 30 µM [2]: 45%
- EC50 [3]: 110 nM
- MIC [4]: 128 µg/mL (≈ 149 µM)

SMILES: CC[C@H]1OC(=O)[C@H](C)[C@@H](O[C@H]2C[C@@](C)(OC)[C@@H](O)[C@H](C)O2)[C@H](C)[C@@H](O[C@@H]2O[C@H](C)C[C@H](N(C)C(C)C)[C@H]2O)[C@](C)(O)C[C@@H](C)[C@H](OCc2ccncc2)[C@H](C)[C@@H](O)[C@]1(C)O
- inhibition at 300 µM [1]: 100%
- inhibition at 30 µM [2]: 68%
- EC50 [3]: 420 nM
- MIC [4]: 128 µg/mL (≈ 150 µM)

SMILES: CC[C@H]1OC(=O)[C@H](C)[C@@H](O[C@H]2C[C@@](C)(OC)[C@@H](O)[C@H](C)O2)[C@H](C)[C@@H](O[C@@H]2O[C@H](C)C[C@H](N(C)C(C)C)[C@H]2O)[C@](C)(O)C[C@@H](C)[C@H](OCc2nc[nH]n2)[C@H](C)[C@@H](O)[C@]1(C)O
- inhibition at 300 µM [1]: 40%
- Activity [5]: 97%
- inhibition at 30 µM [2]: 8%
- EC50 [3]: 54 nM
- MIC [4]: 128 µg/mL (≈ 151 µM)

SMILES: CC[C@H]1OC(=O)[C@H](C)[C@@H](O[C@H]2C[C@@](C)(OC)[C@@H](O)[C@H](C)O2)[C@H](C)[C@@H](O[C@@H]2O[C@H](C)C[C@H](N(C)C(C)C)[C@H]2O)[C@](C)(O)C[C@@H](C)[C@H](OCc2c[nH]cn2)[C@H](C)[C@@H](O)[C@]1(C)O
- inhibition at 300 µM [1]: 98%
- inhibition at 30 µM [2]: 48%
- EC50 [3]: 63 nM

SMILES: CC[C@H]1OC(=O)[C@H](C)[C@@H](O[C@H]2C[C@@](C)(OC)[C@@H](O)[C@H](C)O2)[C@H](C)[C@@H](O[C@@H]2O[C@H](C)C[C@H](N(C)C(C)C)[C@H]2O)[C@](C)(O)C[C@@H](C)[C@H](OCC(=O)NC)[C@H](C)[C@@H](O)[C@]1(C)O
- Activity [5]: 89%
- EC50 [3]: 58 nM
- MIC [4]: 128 µg/mL (≈ 153 µM)

SMILES: CC[C@H]1OC(=O)[C@H](C)[C@@H](O[C@H]2C[C@@](C)(OC)CC(C)O2)[C@H](C)[C@@H](O[C@@H]2O[C@H](C)C[C@H](N(C)CC)[C@H]2O)C2(C)CC(C)=C(O2)[C@H](C)[C@@H](O)[C@H]1C (single isomer, unassigned)
- Activity [5]: 22%
- EC50 [3]: 7 nM

SMILES: CC[C@H]1OC(=O)[C@H](C)[C@@H](O[C@H]2C[C@@](C)(OC)[C@@H](O)[C@H](C)O2)[C@H](C)[C@@H](O[C@@H]2O[C@H](C)C[C@H](N(C)C(C)C)[C@H]2O)[C@](C)(O)C[C@@H](C)[C@H](O)[C@H](C)[C@@H](O)[C@]1(C)O [3 9-DIHYDRO-N-DESMETHYL-N-ISOPROPYLERYTHROMYCIN A]
- Activity [5]: 85%
- EC50 [3]: 260 nM

SMILES: CC[C@H]1OC(=O)[C@H](C)[C@@H](O[C@H]2C[C@@](C)(OC)[C@@H](O)[C@H](C)O2)[C@H](C)[C@@H](O[C@@H]2O[C@H](C)C[C@H](N(C)C)[C@H]2O)[C@](C)(O)C[C@@H](C)C(=O)[C@H](C)[C@@H](O)[C@]1(C)O [ERYTHROMYCIN]
- Activity [5]: 97%
- EC50 [3]: 1200 nM
